Results gathered from unrelated publications.
Compare with care: the assays were run in different laboratories.
Target: Vascular endothelial growth factor receptor 1 (FLT1, Homo sapiens, UniProt P17948)

SMILES	effect on	action	technique	concentration	quantity	value
COc1cc2ncnc(Nc3ccc(Oc4ccccc4)c(C)c3C)c2cc1OC	enzyme activity	inhibitor		1 µM	inhibition	0%
N#CC1(c2ccccn2)CCN(Cc2cc(C(=O)N3CCCC3)c(=O)n3ccccc23)CC1	cell-free assay		competition with immobilised ligand	1 µM	remaining binding	100%
CNC(=O)c1cc2c(Oc3ccc(NC(=O)C4(C(=O)Nc5ccc(F)cc5)CC4)cc3)ccnc2cc1OC	enzyme activity	inhibitor	radiometric	1 µM	inhibition	106%
O=C1Nc2ccc(Cl)cc2C1=Cc1cc(Cl)c(O)c(Cl)c1	cell-free assay			0.5 µM	remaining signal	85%
COc1cc(Nc2cnc(C#N)c(O[C@H](C)CN(C)C)n2)ncc1-c1cnn(C)c1	enzyme activity	inhibitor	radiometric	10 µM	remaining activity	31%
CC(C)(C)C(=O)c1sc(NC2CCCCC2)nc1N	enzyme activity	inhibitor		10 µM	remaining activity	82%
Cc1sc(C(=O)NC2COC2)cc1-n1cc(NC(=O)Nc2c(F)cccc2Cl)cn1	enzyme activity	inhibitor		10 µM	remaining activity	84.1%
O=C(N[C@H]1CCCCC/C=C\C2C[C@@]2(C(=O)O)NC(=O)[C@@H]2C[C@@H](Oc3ccncc3)CN2C1=O)OC1CCCC1 (stereo partly drawn)	cell-free assay		competition with immobilised ligand	1 µM	remaining binding	100%
Nc1nc(NC2CCCCC2)sc1C(=O)c1ccccc1	enzyme activity	inhibitor		10 µM	remaining activity	57%
CCCOc1ccc([C@@H]2[C@@H](C(=O)O)[C@H](c3ccc4c(c3)OCO4)CN2CC(=O)Nc2c(CC)cccc2CC)cc1	cell-free assay		competition with immobilised ligand	1 µM	remaining binding	94%
CNCc1ccc(-c2cc(-c3nc(-c4ccc(S(=O)(=O)C(C)C)cc4)cnc3N)on2)cc1	enzyme activity	inhibitor		2 µM	inhibition	83%
CCN(CC)CCNC(=O)c1c(C)[nH]c(/C=C2\C(=O)Nc3ccc(F)cc32)c1C	enzyme activity	inhibitor		0.3 µM	inhibition	99%
CC(C)CC(=O)N1CCc2nc(-c3ccc(Br)cc3)nc(N(C)Cc3ccccc3)c2C1	cell-free assay		competition with immobilised ligand	0.1 µM	remaining binding	100%
Cc1cnc(NC2CCOCC2)nc1-n1cnc(C(=O)NC(CN)c2cc(F)cc(Cl)c2)c1 (stereo not drawn)	enzyme activity	inhibitor	radiometric	1 µM	remaining activity	92%
O=C(O)[C@@H]1[C@@H](Cn2nnc3ccccc3c2=O)CC[C@H]1C(=O)c1ccc(OCCC2CCOCC2)cc1	cell-free assay		competition with immobilised ligand	1 µM	remaining binding	100%
COc1cc(Cl)c(C(=O)N[C@@H](CN[C@H]2CC[C@@H](N)CC2)Cc2ccc(C#N)cc2)cc1-c1ccc(CN[C@H](C)c2ccc(C)cc2)o1	enzyme activity	inhibitor		1 µM	remaining activity	102%
Cc1ccc(Nc2nccc(N(C)c3ccc4c(C)n(C)nc4c3)n2)cc1S(N)(=O)=O	enzyme activity	inhibitor		0.3 µM	inhibition	100%
C=CC(=O)Nc1cc(Nc2nccc(Nc3cc(Cl)c(F)cc3C(C)(C)O)n2)c(OC)cc1N1CC[C@@H](N(C)C)C1	enzyme activity	inhibitor		1 µM	inhibition	0%
Nc1ncnc2occ(-c3ccc(NC(=O)Nc4cc(C(F)(F)F)ccc4F)cc3)c12	cell-free assay			20 µM	remaining signal	0.55%
CS(=O)(=O)NCC[C@H](NC(=O)c1cncc2c1cnn2-c1ccc(F)cc1)c1ccnc(S(C)(=O)=O)c1	cell-free assay		competition with immobilised ligand	1 µM	remaining binding	90%
Cc1ccc(NC(=O)c2ccc(CN3CCN(C)CC3)cc2)cc1Nc1nc(-c2cccnc2)cs1	cell-free assay			0.5 µM	remaining signal	96.4%
CC(C)(O)[C@H]1CC[C@H](Nc2ccc3ncc(-c4cccc(C(F)(F)F)c4)n3n2)CC1	enzyme activity	inhibitor		1 µM	remaining activity	92.5%
CC/C(=N\NC(=O)NCc1cccc(O)c1)c1ccc(O)c(C)c1O	enzyme activity	inhibitor		0.1 µM	inhibition	2.5%
CCN(CC)c1ccc(C2=NNC(=O)CC2C)cc1[N+](=O)[O-] (stereo not drawn)	enzyme activity	inhibitor		10 µM	remaining activity	104%
CC(C)(C)c1nc2c(s1)c1nc(N)ncc1c1ccc(NS(=O)(=O)c3c(F)cccc3F)c(F)c12	enzyme activity	inhibitor	radiometric	1 µM	remaining activity	111%
COc1cc(/C=C/C(=O)CC(=O)/C=C/c2ccc(O)c(OC)c2)ccc1O	enzyme activity	inhibitor		1 µM	activity vs control	67%
Cc1nccc(COC(=O)N2C[C@@H]3[C@@H](CNC(=O)c4ccc5[nH]nnc5c4)[C@@H]3C2)n1	cell-free assay		competition with immobilised ligand	1 µM	remaining binding	100%
CC1CCCN1c1nccc(-c2cnn3ncccc23)n1 (stereo not drawn)	binding			1 µM	remaining binding	100%
CSc1cccnc1N1CCN(Cc2nc3ccccc3[nH]2)CC1	cell-free assay		competition with immobilised ligand	1 µM	remaining binding	100%
COc1cc2nccc(Oc3ccc(NC(=O)c4c5n(n(-c6ccc(F)cc6)c4=O)CCCC5)cc3)c2cc1OC	enzyme activity	inhibitor		0.1 µM	inhibition	23%
